Laboratory results reported in ChEMBL document CHEMBL1151726, “Interactions of antiviral indolo[2,3-b]quinoxaline derivatives with DNA” (2008).
Several values for one entry are separate records, joined by “and”; a condition that tells them apart may be missing. Equal values may be shown once. Activity calls are given as the source filed them. The rule behind the calls is not given here.

How the values were obtained:
Human betaherpesvirus 5 = experiment: Antiviral activity against human cytomegalovirus; format: functional
Nucleic Acid = experiment: Binding affinity to poly(dA-dT)2 DNA assessed as drug-DNA intercalation at 5 to 10 uM by emission spectra analysis; format: nucleic-acid assay
Method in brief: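 Emission spectra recorded with and without poly(dA-dT)2 at 100 µM bases. Ligand at 10 µM (monomeric) or 5 µM (dimeric), room temperature, 10 mM phosphate pH 7.5, total Na+ 100 mM.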

DNA [1] = experiment: Binding affinity to calf thymus DNA assessed as drug-DNA intercalation at 5 to 10 uM by absorption spectra analysis; format: nucleic-acid assay; conditions: Bos taurus
Method in brief: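 Ligands at 10 µM (monomeric) or 5 µM (dimeric) mixed 1:1 by volume with ct-DNA, 160 µM bases, in 10 mM phosphate pH 7.5, total Na+ 100 mM. Absorption spectra recorded at room temperature, several scans averaged.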

[2] = Ratio of binding constant K for 4 base pair binding site poly(dA-dT)2 DNA to binding constant K for calf thymus DNA
[3] = Ratio of binding constant K for 2 base pair binding site poly(dA-dT)2 DNA to binding constant K for calf thymus DNA
DNA [4] = experiment: Binding affinity to calf thymus DNA assessed as drug-DNA intercalation at 5 to 10 uM by linear dichroism analysis; format: nucleic-acid assay; conditions: Bos taurus
Method in brief: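 Flow linear dichroism with calf thymus DNA at 160 µM bases, ligand 10 µM (monomeric) or 5 µM (dimeric), 10 mM phosphate pH 7.5, Na+ 100 mM, room temperature. Spectra taken over 200–650 nm and baseline-corrected by subtracting the non-oriented sample spectrum.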

[5] = Ratio of binding constant K for poly(dA-dT)2 DNA to binding constant K for calf thymus DNA
[6] = Ratio of binding constant K for 3 base pair binding site poly(dA-dT)2 DNA to binding constant K for calf thymus DNA

**Q.** Which “inhibition (INH)” value (Human betaherpesvirus 5) does the source give for Cc1cc2nc3c4ccccc4n(CCN(C)C)c3nc2cc1C.I here?
**A.** 100%

**Q.** What does the source list for C[N+](C)(CCCCCC[N+](C)(C)CCn1c2ccccc2c2nc3ccccc3nc21)CCn1c2ccccc2c2nc3ccccc3nc21.[Br-].[Br-]?
**A.** Activity (Nucleic Acid): Active; Activity (DNA [1]): Active; Ratio [2]: 3; inhibition (INH) (Human betaherpesvirus 5): 100%

**Q.** For Cc1cc2nc3c4ccccc4n(CCN(C)C)c3nc2cc1C [listing 1 of 2 here], which Activity (Nucleic Acid) is on record?
**A.** Active

**Q.** What about the Activity (DNA [1]) of the same compound?
**A.** Active

**Q.** What about the Ratio [3] of the same compound?
**A.** 1.8 and 2.4

**Q.** And the Activity (DNA [4])?
**A.** inactive

**Q.** With Nc1nc2c(ncn2COC(CO)CO)c(=O)[nH]1 [GANCICLOVIR] as the compound, how does the “inhibition (INH)” value (Human betaherpesvirus 5) read?
**A.** 30%

**Q.** Which “inhibition (INH)” value (Human betaherpesvirus 5) does the source give for Cc1cc2nc3c4ccccc4n(CCN(C)C)c3nc2cc1C [listing 2 of 2 here] here?
**A.** 20%

**Q.** Which results are given for Cc1cc2nc3c4cc(N)ccc4n(CCN(C)C)c3nc2cc1C.Cl?
**A.** Activity (Nucleic Acid): Active; Activity (DNA [1]): Active; Ratio [5]: 1.7; inhibition (INH) (Human betaherpesvirus 5): 100%

**Q.** Which “inhibition (INH)” value (Human betaherpesvirus 5) does the source give for Cc1cc2nc3c4ccccc4n(CCN(C)C)c3nc2cc1C.Cl here?
**A.** 100%

**Q.** With C[N+](C)(CCC[N+](C)(C)CCn1c2ccccc2c2nc3ccccc3nc21)CCn1c2ccccc2c2nc3ccccc3nc21.[Br-].[Br-] as the compound, how does the Activity (Nucleic Acid) read?
**A.** Active

**Q.** And the Activity (DNA [1])?
**A.** Active

**Q.** What about the Ratio [6] of the same compound?
**A.** 1.9

**Q.** What about the “inhibition (INH)” value (Human betaherpesvirus 5) of the same compound?
**A.** 100%
